According to ChEMBL document CHEMBL1268908, “Design, synthesis, radiolabeling, and in vivo evaluation of carbon-11 labeled N-[2-[4-(3-cyanopyridin-2-yl)piperazin-1-yl]ethyl]-3-methoxybenzamide, a potential positron emission tomography tracer for the dopamine D(4) receptors” (J Med Chem, 2010):

Assays:
Type in all cases: ADME, organism-based, Macaca mulatta
[1] = Biodistribution in rhesus monkey cingulate cortex at 150.3 MBq, iv after 72.5 mins; conditions: in vivo
Outline: (§1)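 Single male rhesus monkey anesthetized with ketamine 10 mg/kg im, head fixed. Attenuation correction by 20 min 68Ge-68Ga transmission scan. [11C]-tracer in saline (pH 7.4) given iv, specific radioactivity 2.9 TBq/μmol at injection. Dynamic 3D PET emission scan over 90 min in frames of 0.5 to 5 min. MRI T1 images used to define VOIs. Uptake expressed as […].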

[2] = Biodistribution in rhesus monkey occipital lobe at 150.3 MBq, iv after 5.5 mins; conditions: in vivo
[3] = system: Hippocampus; experiment: Biodistribution in rhesus monkey hippocampus at 150.3 MBq, iv after 2.25 mins; conditions: in vivo, 135 s; outline: as §1
[4] = system: Hippocampus; experiment: Biodistribution in rhesus monkey hippocampus at 150.3 MBq, iv after 35 mins; conditions: in vivo
Outline: (§2)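 Male rhesus monkey under ketamine 10 mg/kg im, head fixed; 20 min 68Ge-68Ga transmission scan, then 90 min dynamic 3D PET (6×0.5, 7×1, 20×2, 8×5 min frames) after iv [11C]-labelled tracer in saline, specific radioactivity about 2.9 TBq/μmol at injection. Regions defined on T1-weighted MRI; uptake expressed as % injected dose per mL.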

[5] = Biodistribution in rhesus monkey entorhinal cortex at 150.3 MBq, iv after 62.5 mins; conditions: in vivo; outline: as §1
[6] = system: Striatum; experiment: Biodistribution in rhesus monkey striatum at 150.3 MBq, iv after 4.5 mins; conditions: in vivo, 0.075 h
[7] = Biodistribution in rhesus monkey entorhinal cortex at 150.3 MBq, iv after 27 mins; conditions: in vivo, 0.45 h; outline: as §1
[8] = system: Striatum; experiment: Biodistribution in rhesus monkey striatum at 150.3 MBq, iv after 31 mins; conditions: in vivo
[9] = Biodistribution in rhesus monkey cerebellum at 150.3 MBq, iv after 62.5 mins; conditions: in vivo
Outline: (§3)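 Male rhesus monkey under ketamine (10 mg/kg im) with head fixation. After a 20 min 68Ge-68Ga transmission scan, the [11C]-labelled tracer in saline (pH 7.4) was injected iv, at 2.9 TBq/μmol specific radioactivity at injection. A dynamic 3D PET scan followed over 90 min (6×0.5, 7×1, 20×2, 8×5 min frames). Regions were defined on T1-weighted 1.5 T MRI, and uptake is given as %ID/mL.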

[10] = system: Striatum; experiment: Biodistribution in rhesus monkey striatum at 150.3 MBq, iv after 1.75 mins; conditions: in vivo, 105 s
[11] = system: Hippocampus; experiment: Biodistribution in rhesus monkey hippocampus at 150.3 MBq, iv after 27 mins; conditions: in vivo, 0.45 h; outline: as §1
[12] = Biodistribution in rhesus monkey entorhinal cortex at 150.3 MBq, iv after 35 mins; conditions: in vivo; outline: as §1
[13] = system: Hippocampus; experiment: Biodistribution in rhesus monkey hippocampus at 150.3 MBq, iv after 31 mins; conditions: in vivo; outline: as §2
[14] = Biodistribution in rhesus monkey cingulate cortex at 150.3 MBq, iv after 47 mins; conditions: in vivo; outline: as §3
[15] = system: Hippocampus; experiment: Biodistribution in rhesus monkey hippocampus at 150.3 MBq, iv after 33 mins; conditions: in vivo, 0.55 h; outline: as §2
[16] = Biodistribution in rhesus monkey cingulate cortex at 150.3 MBq, iv after 1.25 mins; conditions: in vivo, 75 s; outline: as §3
[17] = Biodistribution in rhesus monkey retina at 150.3 MBq, iv after 2.25 mins; conditions: in vivo, 135 s
[18] = Biodistribution in rhesus monkey retina at 150.3 MBq, iv after 2.75 mins; conditions: in vivo, 165 s
[19] = Biodistribution in rhesus monkey cingulate cortex at 150.3 MBq, iv after 0.25 mins; conditions: in vivo, 15 s; outline: as §3
[20] = Biodistribution in rhesus monkey cerebellum at 150.3 MBq, iv after 0.75 mins; conditions: in vivo, 45 s; outline: as §3
[21] = Biodistribution in rhesus monkey cingulate cortex at 150.3 MBq, iv after 4.5 mins; conditions: in vivo, 0.075 h; outline: as §3
[22] = system: Hippocampus; experiment: Biodistribution in rhesus monkey hippocampus at 150.3 MBq, iv after 45 mins; conditions: in vivo, 0.75 h; outline: as §2
[23] = Biodistribution in rhesus monkey cingulate cortex at 150.3 MBq, iv after 25 mins; conditions: in vivo; outline: as §3
[24] = Biodistribution in rhesus monkey entorhinal cortex at 150.3 MBq, iv after 45 mins; conditions: in vivo, 0.75 h; outline: as §1
[25] = Biodistribution in rhesus monkey entorhinal cortex at 150.3 MBq, iv after 21 mins; conditions: in vivo, 0.35 h; outline: as §1
[26] = system: Hippocampus; experiment: Biodistribution in rhesus monkey hippocampus at 150.3 MBq, iv after 11 mins; conditions: in vivo; outline: as §1
[27] = Biodistribution in rhesus monkey entorhinal cortex at 150.3 MBq, iv after 52.5 mins; conditions: in vivo, 0.875 h; outline: as §1
[28] = Biodistribution in rhesus monkey retina at 150.3 MBq, iv after 7.5 mins; conditions: in vivo, 0.125 h
[29] = Biodistribution in rhesus monkey retina at 150.3 MBq, iv after 23 mins; conditions: in vivo
[30] = system: Striatum; experiment: Biodistribution in rhesus monkey striatum at 150.3 MBq, iv after 27 mins; conditions: in vivo, 0.45 h
[31] = Biodistribution in rhesus monkey occipital lobe at 150.3 MBq, iv after 3.5 mins; conditions: in vivo; outline: as §2
[32] = system: Hippocampus; experiment: Biodistribution in rhesus monkey hippocampus at 150.3 MBq, iv after 67.5 mins; conditions: in vivo, 1.125 h; outline: as §2
[33] = system: Hippocampus; experiment: Biodistribution in rhesus monkey hippocampus at 150.3 MBq, iv after 57.5 mins; conditions: in vivo; outline: as §2
[34] = Biodistribution in rhesus monkey retina at 150.3 MBq, iv after 25 mins; conditions: in vivo
[35] = Biodistribution in rhesus monkey cerebellum at 150.3 MBq, iv after 37 mins; conditions: in vivo; outline: as §3
[36] = system: Hippocampus; experiment: Biodistribution in rhesus monkey hippocampus at 150.3 MBq, iv after 39 mins; conditions: in vivo, 0.65 h; outline: as §2
[37] = Biodistribution in rhesus monkey cingulate cortex at 150.3 MBq, iv after 77.5 mins; conditions: in vivo; outline: as §1
[38] = Biodistribution in rhesus monkey occipital lobe at 150.3 MBq, iv after 4.5 mins; conditions: in vivo, 0.075 h; outline: as §2
[39] = Biodistribution in rhesus monkey entorhinal cortex at 150.3 MBq, iv after 2.75 mins; conditions: in vivo, 165 s; outline: as §1
[40] = Biodistribution in rhesus monkey cingulate cortex at 150.3 MBq, iv after 7.5 mins; conditions: in vivo, 0.125 h; outline: as §1
[41] = system: Striatum; experiment: Biodistribution in rhesus monkey striatum at 150.3 MBq, iv after 3.5 mins; conditions: in vivo
[42] = Biodistribution in rhesus monkey entorhinal cortex at 150.3 MBq, iv after 41 mins; conditions: in vivo; outline: as §1
[43] = Biodistribution in rhesus monkey occipital lobe at 150.3 MBq, iv after 8.5 mins; conditions: in vivo
[44] = Biodistribution in rhesus monkey cerebellum at 150.3 MBq, iv after 5.5 mins; conditions: in vivo; outline: as §3
[45] = Biodistribution in rhesus monkey cingulate cortex at 150.3 MBq, iv after 3.5 mins; conditions: in vivo; outline: as §3
[46] = Biodistribution in rhesus monkey cerebellum at 150.3 MBq, iv after 3.5 mins; conditions: in vivo; outline: as §3
[47] = system: Hippocampus; experiment: Biodistribution in rhesus monkey hippocampus at 150.3 MBq, iv after 5.5 mins; conditions: in vivo; outline: as §2
[48] = system: Hippocampus; experiment: Biodistribution in rhesus monkey hippocampus at 150.3 MBq, iv after 0.75 mins; conditions: in vivo, 45 s; outline: as §1

With `[11CH3]Oc1cccc(C(=O)NCCN2CCN(c3ncccc3C#N)CC2)c1` the Drug uptake [1] was 9.513 kBq/ml, the Drug uptake [2] was 32.15 kBq/ml and the Drug uptake [3] was 50.51 kBq/ml. The Drug uptake [4] was 12.16 kBq/ml, the Drug uptake [5] was 10.43 kBq/ml and the Drug uptake [6] was 42.26 kBq/ml. It also gave a Drug uptake [7] of 14.48 kBq/ml, a Drug uptake [8] of 14.4435 kBq/ml and a Drug uptake [9] of 8.418 kBq/ml. For the same compound, the Drug uptake [10] was 56.85 kBq/ml, the Drug uptake [11] was 15.74 kBq/ml and the Drug uptake [12] was 11.33 kBq/ml. It also gave a Drug uptake [13] of 14.91 kBq/ml, a Drug uptake [14] of 10.29 kBq/ml and a Drug uptake [15] of 13.18 kBq/ml. For the same compound, the Drug uptake [16] was 60.79 kBq/ml, the Drug uptake [17] was 36.9 kBq/ml and the Drug uptake [18] was 37.33 kBq/ml. For the same compound, the Drug uptake [19] was 46.02 kBq/ml, the Drug uptake [20] was 56.67 kBq/ml and the Drug uptake [21] was 39.8367 kBq/ml. It also gave a Drug uptake [22] of 10.64 kBq/ml, a Drug uptake [23] of 16.82 kBq/ml and a Drug uptake [24] of 10.89 kBq/ml. It also gave a Drug uptake [25] of 19.46 kBq/ml, a Drug uptake [26] of 27 kBq/ml and a Drug uptake [27] of 9.01 kBq/ml. It also gave a Drug uptake [28] of 43.92 kBq/ml, a Drug uptake [29] of 54.68 kBq/ml and a Drug uptake [30] of 16.63 kBq/ml. It also gave a Drug uptake [31] of 37.15 kBq/ml, a Drug uptake [32] of 8.799 kBq/ml and a Drug uptake [33] of 7.745 kBq/ml. For the same compound, the Drug uptake [34] was 56.02 kBq/ml, the Drug uptake [35] was 11.56 kBq/ml and the Drug uptake [36] was 12.1253 kBq/ml. For the same compound, the Drug uptake [37] was 9.3 kBq/ml, the Drug uptake [38] was 33.71 kBq/ml and the Drug uptake [39] was 41.01 kBq/ml. It also gave a Drug uptake [40] of 32.75 kBq/ml, a Drug uptake [41] of 46.0188 kBq/ml and a Drug uptake [42] of 11.877 kBq/ml. The Drug uptake [43] was 25.53 kBq/ml, the Drug uptake [44] was 33.43 kBq/ml and the Drug uptake [45] was 42.88 kBq/ml. For the same compound, the Drug uptake [46] was 38.562 kBq/ml, the Drug uptake [47] was 39.36 kBq/ml and the Drug uptake [48] was 57.7053 kBq/ml.
